# Experimental data taken from ChEMBL document CHEMBL4425140, “Discovery of a Potent and Selective Coactivator Associated Arginine Methyltransferase 1 (CARM1) Inhibitor by Virtual Screening” (J Med Chem, 2016).
# pIC50, pKd: −log10 of the molar value. Calls of active or inactive are those of the source. No cut-off for these calls is given here.
# How the values were obtained:
# [1] = target: T1, Histone-arginine methyltransferase CARM1 (Homo sapiens, UniProt Q86X55); test: Inhibition of full-length Halo-tagged human CARM1 (1 to 608 residues) expressed in 293-F cells using [3H]-SAM and biotinylated histone peptides by scintillation proximity based radiometric assay; format: cell-based; details: for pIC50: read-out: IC50
# T1 sequence (Q86X55 whole entry): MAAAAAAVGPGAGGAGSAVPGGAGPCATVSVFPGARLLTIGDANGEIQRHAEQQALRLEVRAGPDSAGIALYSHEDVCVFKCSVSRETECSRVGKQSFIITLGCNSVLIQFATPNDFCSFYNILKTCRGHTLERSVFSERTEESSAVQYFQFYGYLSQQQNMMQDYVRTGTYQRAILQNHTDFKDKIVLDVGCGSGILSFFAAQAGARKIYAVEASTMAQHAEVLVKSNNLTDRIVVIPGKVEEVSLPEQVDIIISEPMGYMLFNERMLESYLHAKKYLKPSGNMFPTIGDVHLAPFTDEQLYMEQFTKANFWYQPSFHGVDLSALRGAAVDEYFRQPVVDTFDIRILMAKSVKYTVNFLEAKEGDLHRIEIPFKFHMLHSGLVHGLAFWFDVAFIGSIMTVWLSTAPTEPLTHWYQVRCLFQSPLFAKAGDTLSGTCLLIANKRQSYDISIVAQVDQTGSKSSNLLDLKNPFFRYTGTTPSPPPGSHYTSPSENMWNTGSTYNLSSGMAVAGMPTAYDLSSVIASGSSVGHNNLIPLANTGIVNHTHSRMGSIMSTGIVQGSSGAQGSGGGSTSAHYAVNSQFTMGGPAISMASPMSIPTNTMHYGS
# [2] = target: Protein arginine N-methyltransferase 6 (Homo sapiens, UniProt Q96LA8); test: Inhibition of PRMT6 (unknown origin); details: for pIC50: read-out: IC50
# [3] = target: Protein arginine N-methyltransferase 8 (Homo sapiens, UniProt Q9NR22); test: Inhibition of PRMT8 (unknown origin); details: for pIC50: read-out: IC50
# [4] = Selectivity index, ratio of IC50 for RMT6 (unknown origin) to IC50 for full-length Halo-tagged human CARM1 (1 to 608 residues) expressed in 293-F cells; format: cell-based
# [5] = target: Protein arginine N-methyltransferase 1 (Homo sapiens, UniProt Q99873); test: Inhibition of PRMT1 (unknown origin)
# [6] = target: Protein arginine N-methyltransferase 3 (Homo sapiens, UniProt O60678); test: Inhibition of PRMT3 (unknown origin)
# [7] = target: Protein arginine N-methyltransferase 5 (Homo sapiens, UniProt O14744); test: Inhibition of PRMT5 (unknown origin)
# [8] = target: T2, Protein arginine N-methyltransferase 7 (Homo sapiens, UniProt Q9NVM4); test: Inhibition of PRMT7 (unknown origin)
# T2 sequence (Q9NVM4 whole entry): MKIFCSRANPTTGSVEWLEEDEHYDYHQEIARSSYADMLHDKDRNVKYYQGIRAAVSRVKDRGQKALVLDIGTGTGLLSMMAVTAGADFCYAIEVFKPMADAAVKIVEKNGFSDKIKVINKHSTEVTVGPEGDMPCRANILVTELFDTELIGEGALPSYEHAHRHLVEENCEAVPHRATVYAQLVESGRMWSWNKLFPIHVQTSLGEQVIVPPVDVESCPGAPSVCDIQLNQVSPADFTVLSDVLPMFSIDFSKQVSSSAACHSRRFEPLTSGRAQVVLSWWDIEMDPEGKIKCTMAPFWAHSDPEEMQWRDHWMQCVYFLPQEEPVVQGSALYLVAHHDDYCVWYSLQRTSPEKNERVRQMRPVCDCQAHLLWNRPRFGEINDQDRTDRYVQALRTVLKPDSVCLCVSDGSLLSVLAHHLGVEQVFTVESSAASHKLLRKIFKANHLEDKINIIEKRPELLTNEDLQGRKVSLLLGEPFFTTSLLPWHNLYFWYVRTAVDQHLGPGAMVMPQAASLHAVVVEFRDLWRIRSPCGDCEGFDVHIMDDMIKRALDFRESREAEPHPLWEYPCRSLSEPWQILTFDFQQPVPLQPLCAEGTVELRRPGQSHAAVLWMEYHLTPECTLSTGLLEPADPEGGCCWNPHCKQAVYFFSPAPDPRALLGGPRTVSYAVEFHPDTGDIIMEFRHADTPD
# [9] = target: T3, Histone-arginine methyltransferase CARM1 (Homo sapiens) (UniProt Q86X55); test: Non-competitive inhibition of full-length Halo-tagged human CARM1 (1 to 608 residues) expressed in 293-F cells using [3H]-SAM and increasing biotinylated histone peptides by scintillation proximity based radiometric assay; format: cell-based
# T3 sequence (whole entry): T1 sequence (Q86X55 whole entry)
# [10] = target: T3, Histone-arginine methyltransferase CARM1 (Homo sapiens); test: Non-competitive inhibition of full-length Halo-tagged human CARM1 (1 to 608 residues) expressed in 293-F cells using increasing [3H]-SAM and biotinylated histone peptides by scintillation proximity based radiometric assay; format: cell-based
# [11] = target: T3, Histone-arginine methyltransferase CARM1 (Homo sapiens); test: Inhibition of CARM1 in HEK293 cells assessed as reduction in BAF155 methylation at 1 uM incubated for 48 hrs by SDS-PAGE and immunoblotting
# [12] = target: T3, Histone-arginine methyltransferase CARM1 (Homo sapiens); test: Inhibition of CARM1 in HEK293 cells assessed as reduction in BAF155 methylation at 10 uM incubated for 48 hrs by SDS-PAGE and immunoblotting
# [13] = target: T1, Histone-arginine methyltransferase CARM1; test: Binding affinity to full-length Halo-tagged human CARM1 (1 to 608 residues) expressed in 293-F cells by surface plasmon resonance assay
# Method in brief: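 About 4500 RU of CARM1 amine-coupled to a CM5 chip, blank cell used for reference subtraction. Compounds serially diluted in DMSO, then into HBS-EP buffer at 5% DMSO final. Contact time 30 s at 75 μL/min.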
# [14] = target: T3, Histone-arginine methyltransferase CARM1 (Homo sapiens); test: Inhibition of full-length Halo-tagged human CARM1 (1 to 608 residues) expressed in 293-F cells at 10 uM using [3H]-SAM and biotinylated histone peptides by scintillation proximity based radiometric assay; format: cell-based
# Method in brief: (§1)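 Radiometric scintillation proximity assay. Tag-cleaved full-length human CARM1 (1–608) at 25 nM, with 0.7 μM C-terminally biotinylated H3 1–25 peptide and 1.9 μM [3H]-SAM in 20 mM bicine pH 8.5. Transfer of tritiated methyl to the peptide counted as cpm. Single compound concentration per line.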
# [15] = target: T3, Histone-arginine methyltransferase CARM1 (Homo sapiens); test: Inhibition of full-length Halo-tagged human CARM1 (1 to 608 residues) expressed in 293-F cells at 50 uM using [3H]-SAM and biotinylated histone peptides by scintillation proximity based radiometric assay; format: cell-based; method in brief: as §1
# [16] = target: T3, Histone-arginine methyltransferase CARM1 (Homo sapiens); test: Binding affinity to full-length Halo-tagged human CARM1 (1 to 608 residues) expressed in 293-F cells assessed as change in melting temperature by Sypro orange dye based differential scanning fluorimetry; format: cell-based
# [17] = target: T3, Histone-arginine methyltransferase CARM1 (Homo sapiens); test: Binding affinity to full-length Halo-tagged human CARM1 (1 to 608 residues) expressed in 293-F cells assessed as change in aggregation temperature by differential static light scattering; format: cell-based
# Method in brief: (§2)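 Full-length human CARM1 (residues 1–608) expressed as a HaloTag fusion in FreeStyle 293-F cells, HaloTag-purified, tag removed with TEV. Heated from 30 to 80 °C at 1 °C/min; aggregation temperature shift read by static light scattering.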
# [18] = target: T3, Histone-arginine methyltransferase CARM1 (Homo sapiens); test: Binding affinity to full-length Halo-tagged human CARM1 (1 to 608 residues) expressed in 293-F cells assessed as change in melting temperature in presencee of SAM by Sypro orange dye based differential scanning fluorimetry; format: cell-based
# [19] = target: T3, Histone-arginine methyltransferase CARM1 (Homo sapiens); test: Binding affinity to full-length Halo-tagged human CARM1 (1 to 608 residues) expressed in 293-F cells assessed as change in aggregation temperature in presence of SAM by differential static light scattering; format: cell-based; method in brief: as §2
# Chain of Protein arginine N-methyltransferase 8 (Q9NR22 whole entry, the tested form may be a part): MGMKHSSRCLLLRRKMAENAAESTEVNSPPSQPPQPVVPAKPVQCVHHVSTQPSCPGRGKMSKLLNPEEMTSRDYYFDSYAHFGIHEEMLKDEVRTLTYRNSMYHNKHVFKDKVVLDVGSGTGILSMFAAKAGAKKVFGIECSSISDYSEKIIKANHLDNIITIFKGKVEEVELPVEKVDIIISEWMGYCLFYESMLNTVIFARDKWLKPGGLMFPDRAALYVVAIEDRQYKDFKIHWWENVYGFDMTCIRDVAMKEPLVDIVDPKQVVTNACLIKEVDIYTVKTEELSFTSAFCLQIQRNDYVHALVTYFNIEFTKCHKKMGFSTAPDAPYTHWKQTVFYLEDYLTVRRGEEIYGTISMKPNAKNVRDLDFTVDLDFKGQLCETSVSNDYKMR
# Chain of Protein arginine N-methyltransferase 6 (Q96LA8 whole entry): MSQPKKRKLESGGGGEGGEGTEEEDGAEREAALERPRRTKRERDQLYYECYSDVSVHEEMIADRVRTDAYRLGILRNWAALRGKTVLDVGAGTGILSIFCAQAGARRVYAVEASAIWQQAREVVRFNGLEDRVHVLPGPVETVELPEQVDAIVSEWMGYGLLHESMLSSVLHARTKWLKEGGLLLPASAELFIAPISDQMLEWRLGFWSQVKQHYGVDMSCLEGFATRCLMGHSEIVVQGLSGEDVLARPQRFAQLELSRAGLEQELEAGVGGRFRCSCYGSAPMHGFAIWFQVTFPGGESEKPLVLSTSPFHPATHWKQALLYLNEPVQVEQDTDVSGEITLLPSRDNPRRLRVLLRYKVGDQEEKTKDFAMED
# Chain of Protein arginine N-methyltransferase 1 (Q99873 whole entry): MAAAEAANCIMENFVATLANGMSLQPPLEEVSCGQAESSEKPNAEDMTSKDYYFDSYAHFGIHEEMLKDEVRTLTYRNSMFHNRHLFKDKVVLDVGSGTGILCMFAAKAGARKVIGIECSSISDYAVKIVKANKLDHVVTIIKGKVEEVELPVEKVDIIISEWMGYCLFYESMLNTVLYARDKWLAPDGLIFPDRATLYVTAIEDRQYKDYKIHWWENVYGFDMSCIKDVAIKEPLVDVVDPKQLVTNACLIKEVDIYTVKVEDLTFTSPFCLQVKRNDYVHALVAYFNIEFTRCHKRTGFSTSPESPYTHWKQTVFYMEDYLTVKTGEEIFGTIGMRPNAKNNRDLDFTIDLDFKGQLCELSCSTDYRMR
# Chain of Protein arginine N-methyltransferase 3 (O60678 whole entry): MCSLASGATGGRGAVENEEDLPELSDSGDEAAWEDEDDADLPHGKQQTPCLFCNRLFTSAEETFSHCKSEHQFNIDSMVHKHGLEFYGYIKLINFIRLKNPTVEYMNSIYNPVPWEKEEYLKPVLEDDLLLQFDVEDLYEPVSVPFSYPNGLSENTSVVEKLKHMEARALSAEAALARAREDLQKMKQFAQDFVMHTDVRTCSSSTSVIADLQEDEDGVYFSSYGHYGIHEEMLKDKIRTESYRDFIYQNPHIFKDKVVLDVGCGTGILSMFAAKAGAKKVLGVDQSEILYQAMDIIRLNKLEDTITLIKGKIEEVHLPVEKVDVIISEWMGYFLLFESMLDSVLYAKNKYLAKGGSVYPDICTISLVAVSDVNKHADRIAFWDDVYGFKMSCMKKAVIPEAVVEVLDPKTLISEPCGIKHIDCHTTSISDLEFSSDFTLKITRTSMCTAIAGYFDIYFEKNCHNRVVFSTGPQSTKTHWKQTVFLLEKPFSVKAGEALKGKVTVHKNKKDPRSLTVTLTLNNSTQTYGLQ
# Chain of Protein arginine N-methyltransferase 5 (O14744 whole entry): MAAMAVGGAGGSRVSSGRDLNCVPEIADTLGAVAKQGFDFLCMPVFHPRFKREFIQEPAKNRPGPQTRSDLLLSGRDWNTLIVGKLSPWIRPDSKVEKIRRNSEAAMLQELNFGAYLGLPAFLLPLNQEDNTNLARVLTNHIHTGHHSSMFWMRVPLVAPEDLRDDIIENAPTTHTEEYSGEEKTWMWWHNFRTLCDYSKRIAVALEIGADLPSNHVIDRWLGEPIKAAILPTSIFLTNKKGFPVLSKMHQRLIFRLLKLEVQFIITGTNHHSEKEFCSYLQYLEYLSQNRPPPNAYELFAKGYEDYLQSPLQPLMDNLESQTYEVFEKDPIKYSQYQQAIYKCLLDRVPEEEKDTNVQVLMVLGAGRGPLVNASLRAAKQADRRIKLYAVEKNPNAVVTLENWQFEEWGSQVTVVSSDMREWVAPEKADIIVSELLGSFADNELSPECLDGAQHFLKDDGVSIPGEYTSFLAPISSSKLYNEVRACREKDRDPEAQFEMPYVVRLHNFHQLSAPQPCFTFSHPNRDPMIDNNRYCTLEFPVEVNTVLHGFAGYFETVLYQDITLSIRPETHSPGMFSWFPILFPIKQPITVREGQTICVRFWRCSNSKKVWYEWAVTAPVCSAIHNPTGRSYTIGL
smiles,measurement,setting,value
Cc1cc(C)cc(Oc2ccc(CNC(=O)[C@H](C)N)cc2C)c1,pIC50,[1],7.30
same,pIC50,[2],5.28
same,pIC50,[3],< 4.30
same,Ratio IC50,[4],> 100
same,pIC50,[5],< 4.00
same,pIC50,[6],< 4.00
same,pIC50,[7],< 4.00
same,pIC50,[8],< 4.00
same,inhibition,[9],Active
same,inhibition,[10],Active
same,inhibition,[11],inactive
same,inhibition,[12],inactive
Cc1cc(OCCNCCN)ccc1C(C)C,pIC50,[1],4.78
same,IC50,[2],Not Active
same,IC50,[3],Not Active
same,Kd,[13],Not Active
NCC(=O)NCc1cccnc1Oc1ccc(F)cc1F,IC50,[2],Not Active
Cc1cc(C)n(-c2ccc(CNC(=O)C(C)N)cc2)n1 (configuration not stated),IC50,[1],Not Active
same,IC50,[2],Not Active
NCCN1CCC(c2nnc(Cn3ccnc3)n2C2CC2)CC1,pIC50,[1],< 4.30
same,IC50,[2],Not Active
same,IC50,[3],Not Active
same,inhibition,[14],Active
same,inhibition,[15],Active
CNCCNC1CCN(c2cccc(-c3ccnc(C)n3)c2)CC1,pIC50,[1],4.95
same,pIC50,[2],5.05
same,pIC50,[3],4.59
same,inhibition,[14],Active
same,inhibition,[15],Active
CC(C)(N)C(=O)NCc1cccnc1Oc1ccc(F)cc1F,IC50,[1],Not Active
same,IC50,[2],Not Active
C[C@H](N)C(=O)NCc1cccnc1N(C)Cc1ccccc1,pIC50,[1],< 4.52
same,IC50,[2],Not Active
same,IC50,[3],Not Active
same,inhibition,[14],Active
same,inhibition,[15],Active
CC(N)C(=O)NCc1ccccc1 (configuration not stated),pIC50,[1],< 4.70
same,IC50,[2],Not Active
same,IC50,[3],Not Active
same,inhibition,[14],Active
same,inhibition,[15],Active
CN(CCN)Cc1ccccc1,pIC50,[1],5.12
same,pIC50,[2],5.60
same,pIC50,[3],5.22
same,inhibition,[14],Active
same,inhibition,[15],Active
C[C@@H](N)C(=O)NCc1cccnc1Oc1ccc(F)cc1F,pIC50,[1],< 4.40
same,IC50,[2],Not Active
CNCCN1CCCC1,pIC50,[1],5.51
same,pIC50,[2],5.72
same,pIC50,[3],5.00
same,inhibition,[14],Active
same,inhibition,[15],Active
CN[C@@H](C)C(=O)NCc1cccnc1Oc1ccc(F)cc1F,IC50,[1],Not Active
same,IC50,[2],Not Active
NC1(C(=O)NCc2cccnc2Oc2ccc(F)cc2F)CC1,IC50,[1],Not Active
same,IC50,[2],Not Active
CNCC(=O)NCc1cccnc1Oc1ccc(F)cc1F,IC50,[1],Not Active
same,IC50,[2],Not Active
CCC(c1ccc(OC)cc1)N(C)CCN (configuration not stated),IC50,[1],Not Active
same,pIC50,[2],< 4.60
same,IC50,[3],Not Active
NCC(=O)NCCc1ccccc1,pIC50,[1],4.69
same,IC50,[2],Not Active
same,IC50,[3],Not Active
same,Kd,[13],Not Active
CNCCN1CCC(OCc2ccccc2)CC1,inhibition,[12],Active
CC(Cc1c[nH]c2ccccc12)NC(=O)CN (configuration not stated),pIC50,[1],< 4.19
same,IC50,[2],Not Active
same,IC50,[3],Not Active
same,inhibition,[14],Active
same,inhibition,[15],Active
C[C@H](N)C(=O)NCc1cccnc1Oc1ccc(F)cc1F,pIC50,[1],5.72
same,pIC50,[2],4.85
same,IC50,[3],Not Active
same,inhibition,[14],Active
same,inhibition,[15],Active
same,ΔTm,[16],2.1 °C
same,ΔTm,[17],1.9 °C
same,Activity,[18],Active
same,Activity,[19],Active
same,pKd,[13]; read-out: Kd,5.05
